Source: ChEMBL document CHEMBL1122557, “Antiallergic agents. 3. N-(1H-tetrazol-5-yl)-2-pyridinecarboxamides” (1984)
Active and inactive are the calls of the source. The rule behind the calls is not given here.

Columns and labels:
Rattus norvegicus [1] = assay: Inhibition of passive cutaneous anaphylaxis following 10 mg/kg p.o. administration.; type: functional; conditions: route oral
Procedure, shortened: (§1)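 Rat passive cutaneous anaphylaxis model, with test agents given by the oral route.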

Rattus norvegicus [2] = assay: Inhibition of passive cutaneous anaphylaxis following 30 mg/kg p.o. administration.; type: functional; conditions: route oral; procedure, shortened: as §1
Rattus norvegicus [3] = assay: Inhibition of passive cutaneous anaphylaxis following 3 mg/kg p.o. administration.; type: functional; conditions: route oral; procedure, shortened: as §1
Rattus norvegicus [4] = assay: Inhibition of passive cutaneous anaphylaxis following 3 mg/kg p.o. (5 min pretreatment) administration.; type: functional; conditions: route oral; procedure, shortened: as §1
Rattus norvegicus [5] = assay: Inhibition of passive cutaneous anaphylaxis following 1 mg/kg p.o. administration.; type: functional; conditions: route oral; procedure, shortened: as §1
Rattus norvegicus [6] = assay: Inhibition of passive cutaneous anaphylaxis following 10 mg/kg p.o. administration; Inactive.; type: functional, organism-based; set-up: dose 10 mg/kg; conditions: at 10 mg/kg; procedure, shortened: as §1

Cc1cccnc1C(=O)Nc1nn[nH]n1
inhibition in vivo at 10 mg/kg (Rattus norvegicus [1]): 69%

O=C(Nc1nn[nH]n1)c1ccncc1
inhibition in vivo at 30 mg/kg (Rattus norvegicus [2]): 57%

Cc1cc(C)nc(C(=O)Nc2nn[nH]n2)c1
inhibition in vivo at 3 mg/kg (Rattus norvegicus [3]): 44% | inhibition in vivo at 3 mg/kg (Rattus norvegicus [4]): 37%

Cc1ccc(C)c(C(=O)Nc2nn[nH]n2)n1
inhibition in vivo at 1 mg/kg (Rattus norvegicus [5]): 37% | inhibition in vivo at 3 mg/kg (Rattus norvegicus [3]): 65% | inhibition in vivo at 3 mg/kg (Rattus norvegicus [4]): 72%

CCOC(=O)C(=O)Nc1cccc(/C=C/c2ccccc2)n1
inhibition (Rattus norvegicus [6]): inactive

O=C(Nc1nn[nH]n1)c1ncccc1Cl
inhibition in vivo at 10 mg/kg (Rattus norvegicus [1]): 22%

O=C(Nc1nn[nH]n1)c1cccc(CCc2ccccc2)n1
inhibition in vivo at 10 mg/kg (Rattus norvegicus [1]): 45%

CCCCc1ccnc(C(=O)Nc2nn[nH]n2)c1
inhibition in vivo at 10 mg/kg (Rattus norvegicus [1]): 54% | inhibition in vivo at 3 mg/kg (Rattus norvegicus [3]): 33%

Cc1cccc(C(=O)Nc2nn[nH]n2)n1
inhibition in vivo at 1 mg/kg (Rattus norvegicus [5]): 40% | inhibition in vivo at 3 mg/kg (Rattus norvegicus [3]): 46% | inhibition in vivo at 3 mg/kg (Rattus norvegicus [4]): 73%

CCCc1cccc(C(=O)Nc2nn[nH]n2)n1
inhibition in vivo at 10 mg/kg (Rattus norvegicus [1]): 38%

O=C(Nc1nn[nH]n1)c1cccc(Cl)n1
inhibition in vivo at 10 mg/kg (Rattus norvegicus [1]): 13% | inhibition in vivo at 3 mg/kg (Rattus norvegicus [3]): 18%

O=C(Nc1nn[nH]n1)c1cccc(/C=C/c2ccccc2)n1
inhibition in vivo at 1 mg/kg (Rattus norvegicus [5]): 53% | inhibition in vivo at 3 mg/kg (Rattus norvegicus [3]): 73% | inhibition in vivo at 3 mg/kg (Rattus norvegicus [4]): 75%

COc1cc(C)nc(C(=O)Nc2nn[nH]n2)c1
inhibition in vivo at 10 mg/kg (Rattus norvegicus [1]): 20%

Cc1ccc(C(=O)Nc2nn[nH]n2)nc1C
inhibition in vivo at 10 mg/kg (Rattus norvegicus [1]): 42%

CC(C)c1ccnc(C(=O)Nc2nn[nH]n2)c1
inhibition in vivo at 1 mg/kg (Rattus norvegicus [5]): 36% | inhibition in vivo at 3 mg/kg (Rattus norvegicus [3]): 34%

CCCCOc1cccc(C(=O)Nc2nn[nH]n2)n1
inhibition in vivo at 10 mg/kg (Rattus norvegicus [1]): 8% | inhibition in vivo at 3 mg/kg (Rattus norvegicus [3]): 18%

Cc1cc([N+](=O)[O-])cc(C(=O)Nc2nn[nH]n2)n1
inhibition in vivo at 10 mg/kg (Rattus norvegicus [1]): 6%

O=C(Nc1nn[nH]n1)c1ccccn1
inhibition in vivo at 1 mg/kg (Rattus norvegicus [5]): 0% | inhibition in vivo at 10 mg/kg (Rattus norvegicus [1]): 35% | inhibition in vivo at 3 mg/kg (Rattus norvegicus [3]): 29% | inhibition in vivo at 30 mg/kg (Rattus norvegicus [2]): 100%

C(=C\c1cccc(-c2nn[nH]n2)n1)/c1ccccc1
inhibition (Rattus norvegicus [6]): inactive

O=C(O)C(=O)Nc1cccc(/C=C/c2ccccc2)n1
inhibition (Rattus norvegicus [6]): inactive

O=C(Nc1nn[nH]n1)c1cccnc1
inhibition in vivo at 10 mg/kg (Rattus norvegicus [1]): 3% | inhibition in vivo at 3 mg/kg (Rattus norvegicus [3]): 4% | inhibition in vivo at 30 mg/kg (Rattus norvegicus [2]): 18%

COc1ccnc(C(=O)Nc2nn[nH]n2)c1
inhibition in vivo at 10 mg/kg (Rattus norvegicus [1]): 88%

O=C(Nc1nn[nH]n1)c1cccc(Oc2ccccc2)n1
inhibition in vivo at 10 mg/kg (Rattus norvegicus [1]): 0%

O=C(O)c1cccc(/C=C/c2ccccc2)n1
inhibition (Rattus norvegicus [6]): inactive

CSc1ccc(C(=O)Nc2nn[nH]n2)nc1
inhibition in vivo at 10 mg/kg (Rattus norvegicus [1]): 29%

Cc1ccc(C(=O)Nc2nn[nH]n2)nc1
inhibition in vivo at 10 mg/kg (Rattus norvegicus [1]): 42%

Cc1ccnc(C(=O)Nc2nn[nH]n2)c1
inhibition in vivo at 1 mg/kg (Rattus norvegicus [5]): 28% | inhibition in vivo at 3 mg/kg (Rattus norvegicus [3]): 42% | inhibition in vivo at 3 mg/kg (Rattus norvegicus [4]): 51%

COc1cccc(C(=O)Nc2nn[nH]n2)n1
inhibition in vivo at 10 mg/kg (Rattus norvegicus [1]): 58% | inhibition in vivo at 3 mg/kg (Rattus norvegicus [3]): 36%

CCc1ccnc(C(=O)Nc2nn[nH]n2)c1
inhibition in vivo at 1 mg/kg (Rattus norvegicus [5]): 32% | inhibition in vivo at 3 mg/kg (Rattus norvegicus [3]): 29% | inhibition in vivo at 3 mg/kg (Rattus norvegicus [4]): 54%

O=C(Nc1nn[nH]n1)c1cc(Br)ccn1
inhibition in vivo at 1 mg/kg (Rattus norvegicus [5]): 9% | inhibition in vivo at 10 mg/kg (Rattus norvegicus [1]): 100% | inhibition in vivo at 3 mg/kg (Rattus norvegicus [3]): 34%

COc1cccnc1C(=O)Nc1nn[nH]n1
inhibition in vivo at 10 mg/kg (Rattus norvegicus [1]): 0%

CNc1ccc(-c2cc(C)cc(C(=O)Nc3nn[nH]n3)n2)cc1
inhibition in vivo at 3 mg/kg (Rattus norvegicus [3]): 89%

CCCCc1cccc(C(=O)Nc2nn[nH]n2)n1
inhibition in vivo at 10 mg/kg (Rattus norvegicus [1]): 18%

Cc1cc(Cl)cc(C(=O)Nc2nn[nH]n2)n1
inhibition in vivo at 1 mg/kg (Rattus norvegicus [5]): 66% | inhibition in vivo at 10 mg/kg (Rattus norvegicus [1]): 100% | inhibition in vivo at 3 mg/kg (Rattus norvegicus [4]): 85%

O=C(Nc1nn[nH]n1)c1cccc(Br)n1
inhibition in vivo at 10 mg/kg (Rattus norvegicus [1]): 48% | inhibition in vivo at 3 mg/kg (Rattus norvegicus [3]): 38%

O=C(Nc1nn[nH]n1)c1cc([N+](=O)[O-])ccn1
inhibition in vivo at 10 mg/kg (Rattus norvegicus [1]): 38%

O=C(Nc1nn[nH]n1)c1cc(Cl)ccn1
inhibition in vivo at 1 mg/kg (Rattus norvegicus [5]): 38% | inhibition in vivo at 10 mg/kg (Rattus norvegicus [1]): 100% | inhibition in vivo at 3 mg/kg (Rattus norvegicus [3]): 72% | inhibition in vivo at 3 mg/kg (Rattus norvegicus [4]): 71%
